Tested on: SNB-75
Assay: Growth inhibition of human SNB-75 cells incubated for 48 hrs by sulforhodamine B assay
Format: functional
Details: not given
Summary of the method: (§1)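 NCI DTP 60-line human tumour panel. Dose-response curves were run only for ligands active in the initial 10 µM screen. GI50 (concentration giving 50% of maximal inhibition of proliferation) and TGI (concentration giving total growth inhibition) were derived from these curves.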

Structure (SMILES)	LC50	TGI
Cc1cccc(NC(=O)c2sc3nc4c(cc3c2N)C(=O)CCC4)c1	> 100000 nM	≥ 100000 nM

Tested on: NCI-H23
Assay: Growth inhibition of human NCI-H23 cells assessed as cell growth at 0.1 uM incubated for 48 hrs by sulforhodamine B assay relative to control
Format: functional
Details: read-out: Activity

Structure (SMILES)	growth at 0.1 µM
Cc1cccc(NC(=O)c2sc3nc4c(cc3c2N)C(=O)CCC4)c1	82%

Tested on: OVCAR-8
Assay: Growth inhibition of human OVCAR-8 cells assessed as cell growth at 1 uM incubated for 48 hrs by sulforhodamine B assay relative to control
Format: functional
Details: read-out: Activity

Structure (SMILES)	growth at 1 µM
Cc1cccc(NC(=O)c2sc3nc4c(cc3c2N)C(=O)CCC4)c1	47%

Tested on: MDA-MB-435
Assay: Growth inhibition of human MDA-MB-435 cells incubated for 48 hrs by sulforhodamine B assay
Format: functional
Details: not given
Summary of the method: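 NCI60 panel at the NCI Developmental Therapeutics Program. Only compounds active in the 10 µM screen went to dose-response testing. GI50, the concentration giving 50% of maximal inhibition of proliferation, and TGI, the concentration giving total growth inhibition, were derived from the dose-response curves.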

Structure (SMILES)	GI50	TGI
Cc1cccc(NC(=O)c2sc3nc4c(cc3c2N)C(=O)CCC4)c1	29.7 nM	115 nM

Same assay, conditions: read-out: LC50 (the source's name)

Structure (SMILES)	CC50
Cc1cccc(NC(=O)c2sc3nc4c(cc3c2N)C(=O)CCC4)c1	681 nM

Tested on: NCI-H226
Assay: Growth inhibition of human NCI-H226 cells assessed as cell growth at 0.01 uM incubated for 48 hrs by sulforhodamine B assay relative to control
Format: functional
Details: read-out: Activity

Structure (SMILES)	growth at 0.01 µM
Cc1cccc(NC(=O)c2sc3nc4c(cc3c2N)C(=O)CCC4)c1	95%

Tested on: CCRF-CEM
Assay: Growth inhibition of human CCRF-CEM cells assessed as cell growth at 0.01 uM incubated for 48 hrs by sulforhodamine B assay relative to control
Format: functional
Details: read-out: Activity
Summary of the method: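 NCI Developmental Therapeutics Program NCI60 panel. Compounds that were active in the 10 µM one-dose screen went on to dose–response testing. Growth at each concentration is expressed relative to untreated control (100%). GI50 (concentration giving 50% of maximal inhibition of proliferation) and TGI (concentration giving total growth inhibition) were derived from the curves.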

Structure (SMILES)	growth at 0.01 µM
Cc1cccc(NC(=O)c2sc3nc4c(cc3c2N)C(=O)CCC4)c1	96%

Tested on: RXF 393
Assay: Growth inhibition of human RXF 393 cells assessed as cell growth at 0.1 uM incubated for 48 hrs by sulforhodamine B assay relative to control
Format: functional
Details: read-out: Activity

Structure (SMILES)	growth at 0.1 µM
Cc1cccc(NC(=O)c2sc3nc4c(cc3c2N)C(=O)CCC4)c1	69%

Tested on: OVCAR-5
Assay: Growth inhibition of human OVCAR-5 cells incubated for 48 hrs by sulforhodamine B assay
Format: functional
Details: not given
Summary of the method: as §1

Structure (SMILES)	TGI
Cc1cccc(NC(=O)c2sc3nc4c(cc3c2N)C(=O)CCC4)c1	≥ 100000 nM

Same assay, conditions: read-out: LC50 (the source's name)

Structure (SMILES)	CC50
Cc1cccc(NC(=O)c2sc3nc4c(cc3c2N)C(=O)CCC4)c1	> 100000 nM

Tested on: MDA-MB-435
Assay: Growth inhibition of human MDA-MB-435 cells assessed as cell growth at 100 uM incubated for 48 hrs by sulforhodamine B assay relative to control
Format: functional
Details: read-out: Activity

Structure (SMILES)	growth at 100 µM
Cc1cccc(NC(=O)c2sc3nc4c(cc3c2N)C(=O)CCC4)c1	-64%

Tested on: T47D
Assay: Growth inhibition of human T47D cells assessed as cell growth at 0.1 uM incubated for 48 hrs by sulforhodamine B assay relative to control
Format: functional
Details: read-out: Activity

Structure (SMILES)	growth at 0.1 µM
Cc1cccc(NC(=O)c2sc3nc4c(cc3c2N)C(=O)CCC4)c1	78%

Tested on: SK-MEL-5
Assay: Growth inhibition of human SK-MEL-5 cells assessed as cell growth at 0.1 uM incubated for 48 hrs by sulforhodamine B assay relative to control
Format: functional
Details: read-out: Activity

Structure (SMILES)	growth at 0.1 µM
Cc1cccc(NC(=O)c2sc3nc4c(cc3c2N)C(=O)CCC4)c1	44%

Tested on: SK-MEL-28
Assay: Growth inhibition of human SK-MEL-28 cells assessed as cell growth at 0.01 uM incubated for 48 hrs by sulforhodamine B assay relative to control
Format: functional
Details: read-out: Activity

Structure (SMILES)	growth at 0.01 µM
Cc1cccc(NC(=O)c2sc3nc4c(cc3c2N)C(=O)CCC4)c1	93%

Tested on: HCT-116
Assay: Growth inhibition of human HCT-116 cells assessed as cell growth at 0.1 uM incubated for 48 hrs by sulforhodamine B assay relative to control
Format: functional
Details: read-out: Activity

Structure (SMILES)	growth at 0.1 µM
Cc1cccc(NC(=O)c2sc3nc4c(cc3c2N)C(=O)CCC4)c1	68%

Tested on: U-251
Assay: Growth inhibition of human U-251 cells assessed as cell growth at 0.1 uM incubated for 48 hrs by sulforhodamine B assay relative to control
Format: functional
Details: read-out: Activity

Structure (SMILES)	growth at 0.1 µM
Cc1cccc(NC(=O)c2sc3nc4c(cc3c2N)C(=O)CCC4)c1	74%

Tested on: OVCAR-8
Assay: Growth inhibition of human OVCAR-8 cells incubated for 48 hrs by sulforhodamine B assay
Format: functional
Details: not given
Summary of the method: as §1

Structure (SMILES)	GI50	TGI
Cc1cccc(NC(=O)c2sc3nc4c(cc3c2N)C(=O)CCC4)c1	17.1 nM	≥ 100000 nM

Same assay, conditions: read-out: LC50 (the source's name)

Structure (SMILES)	CC50
Cc1cccc(NC(=O)c2sc3nc4c(cc3c2N)C(=O)CCC4)c1	> 100000 nM

Tested on: SK-MEL-28
Assay: Growth inhibition of human SK-MEL-28 cells incubated for 48 hrs by sulforhodamine B assay
Format: functional
Details: not given
Summary of the method: as §1

Structure (SMILES)	GI50	LC50	TGI
Cc1cccc(NC(=O)c2sc3nc4c(cc3c2N)C(=O)CCC4)c1	30.8 nM	> 100000 nM	≥ 100000 nM
